Experimental data as given in ChEMBL document CHEMBL1128294, “Farnesyl derivatives of rigid carboxylic acids-inhibitors of ras-dependent cell growth” (J Med Chem, 1995).

How the values were obtained:
[1] = molecular target: Protein-S-isoprenylcysteine O-methyltransferase (Rattus norvegicus) (UniProt Q9WVM4); assay: In vitro inhibition of Prenylated protein methyltransferase of rat brain cerebellar synaptosomes was assessed from the amount of [3H]-methyl esters formed in 15 min; type: subcellular
Chain of Protein-S-isoprenylcysteine O-methyltransferase (Rattus norvegicus) (Q9WVM4 whole entry): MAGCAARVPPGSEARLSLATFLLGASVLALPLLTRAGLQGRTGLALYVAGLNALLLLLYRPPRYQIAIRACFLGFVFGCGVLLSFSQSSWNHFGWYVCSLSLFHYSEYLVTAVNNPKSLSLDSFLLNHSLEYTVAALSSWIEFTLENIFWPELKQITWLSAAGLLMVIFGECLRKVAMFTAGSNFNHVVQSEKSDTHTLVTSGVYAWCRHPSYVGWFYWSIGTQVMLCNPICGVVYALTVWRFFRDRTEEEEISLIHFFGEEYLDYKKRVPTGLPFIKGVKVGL
Outline: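 Compounds at 150 μM final were tested as methyl acceptors. Enzyme source was rat brain cerebellar synaptosomes (100 μg protein) with 25 μM [methyl-3H]AdoMet ([…]) as methyl donor. Read-out was [3H]methyl esters formed in 15 min, in quadruplicate, ±SEM. Detection limit about 3 pmol.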

EJ [2] = assay: The highest nontoxic concentration for human Ha-ras-transformed rat 1 (EJ) cells was determined by MTT staining method; type: functional
Outline: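 EJ (Ha-ras-transformed Rat1) cultures treated with compound were stained with MTT to detect live cells, with trypan blue also used to detect dead cells. The value reported is the highest concentration without toxicity.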

[3] = molecular target: Protein-S-isoprenylcysteine O-methyltransferase (Rattus norvegicus, UniProt Q9WVM4); assay: Ability to inhibit prenylated protein methyltransferase (PPMTase) in cell free systems
Chain of Protein-S-isoprenylcysteine O-methyltransferase (Q9WVM4 whole entry): as above
Outline: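 PPMTase source: rat cerebellum synaptosomal membranes (100 μg protein). Substrate 50 μM AFC with 25 μM [methyl-3H]AdoMet, 37 °C for 15 min, with and without a range of inhibitor concentrations, run in duplicate. Activity with drug is expressed as percent of activity without drug, and Ki is derived from the inhibition curves.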

EJ [4] = assay: Effective concentration required for 50% inhibition of growth of human Ha-ras-transformed rat 1 (EJ)cells; type: functional, cell-based
Outline: (§1)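 Ha-ras-transformed Rat1 (EJ) cells grown in DMEM/10% FCS with compound in 0.1% DMSO (vehicle controls 0.1% DMSO), 7-day cultures. Cell number by direct counting gives dose–response curves, and EC50 is the concentration giving 50% growth inhibition. Means of three to five determinations ±SD.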

EJ [5] = assay: Effective concentration required for 50% inhibition of growth of human Ha-ras-transformed rat 1 (EJ)cells; not active at 200 uM; type: functional, cell-based; outline: as §1

Row | SMILES | Amount formed [1] [pmol] | Cytotoxic endpoint (EJ [2]) [µM] | Ki [3] [µM] | EC50 (EJ [4]) [µM] | EC50 (EJ [5])
1 | CC(C)=CCC/C(C)=C/CC/C(C)=C/CSc1ncccc1C(=O)O | 0.73 | 200 | 14.9 | 126 | 
2 | CCC(=O)SC/C=C(\C)CC/C=C(\C)CCC=C(C)C | 26.3 |  |  |  | 
3 | CC(C)=CCC/C(C)=C/CC/C(C)=C/CSc1ccc(N)cc1C(=O)O | 0.89 | 25 | 72.8 |  | Not Active
4 | CC(=O)N(C/C=C(\C)CC/C=C(\C)CCC=C(C)C)C(CS)C(=O)O (stereo not drawn) | 52.5 |  |  |  | 
5 | CC(C)=CCC/C(C)=C/CC/C(C)=C/CSc1ccccc1C(=O)O [SALIRASIB] | 0.76 | 200 | 2.8 | 7.5 | 
6 | CC(C)=CCC/C(C)=C/CC/C(C)=C/CNc1ccc(Cl)c(C(=O)O)c1 | 0.37 | 200 | 8 | 30.8 | 
